In PMC10975586 (ACS Omega, 2024):
Several values for one entry are separate records, joined by “and”; a condition that tells them apart may be missing. Identical values can stand only once. Entries after “also recorded” stand apart in the source; their conditions may differ. Like-named read-outs stand apart in the source and are kept apart here. Each block holds one molecule with its values, some of them ahead of it.

Key:
jack bean (JB) urease = jack bean (JB) urease (Canavalia ensiformis, UniProt P07374); test: Urease inhibitory assay; format: biochemical; details: for inhibition at 250 µM: read-out: inhibition (%) at 0.25 mM, JB urease; for inhibition at 250 µM / inhibition (%) at 0.25 mM: 0.25 mM, mean ± SEM, n = 3–4; for urease inhibitory profile (in words) / inhibition (%) at 0.25 mM: JB urease
Chain of jack bean (JB) urease (P07374 whole entry, looked up): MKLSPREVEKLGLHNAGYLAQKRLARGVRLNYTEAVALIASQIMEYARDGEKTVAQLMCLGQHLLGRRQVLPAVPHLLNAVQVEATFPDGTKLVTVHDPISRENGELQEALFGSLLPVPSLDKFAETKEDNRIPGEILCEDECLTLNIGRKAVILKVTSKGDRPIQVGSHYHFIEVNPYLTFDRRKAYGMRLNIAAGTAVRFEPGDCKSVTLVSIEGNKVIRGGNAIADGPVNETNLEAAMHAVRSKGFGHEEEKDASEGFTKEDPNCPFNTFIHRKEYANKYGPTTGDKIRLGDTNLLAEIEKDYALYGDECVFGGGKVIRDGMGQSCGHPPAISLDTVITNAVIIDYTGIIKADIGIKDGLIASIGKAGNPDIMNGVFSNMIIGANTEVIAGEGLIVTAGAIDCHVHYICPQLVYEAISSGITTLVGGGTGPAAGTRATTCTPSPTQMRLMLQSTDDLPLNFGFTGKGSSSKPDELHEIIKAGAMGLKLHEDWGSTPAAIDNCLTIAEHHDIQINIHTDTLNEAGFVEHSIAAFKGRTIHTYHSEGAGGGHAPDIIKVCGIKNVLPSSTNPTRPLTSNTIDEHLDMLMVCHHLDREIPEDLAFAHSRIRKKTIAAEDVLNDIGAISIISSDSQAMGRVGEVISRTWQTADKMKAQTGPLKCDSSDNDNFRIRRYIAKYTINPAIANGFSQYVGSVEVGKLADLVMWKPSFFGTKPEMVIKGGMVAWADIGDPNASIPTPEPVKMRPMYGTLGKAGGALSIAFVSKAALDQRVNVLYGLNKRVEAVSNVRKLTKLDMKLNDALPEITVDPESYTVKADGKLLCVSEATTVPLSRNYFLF

JB urease enzyme = JB urease enzyme (Canavalia ensiformis, UniProt P07374); test: Kinetic analysis of JB urease inhibition; format: biochemical, jack bean; details: for Vmax: in presence of the inhibitor
Chain of JB urease enzyme (P07374 whole entry, looked up): as above
Outline: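 Jack bean urease (1 unit/well) in 50 mM phosphate buffer pH 7.4 is preincubated with test compound for 10 min at 37 °C. Urea is added from a 50 mM solution and the reaction runs 15 min. Phenol-alkali reagent stops it, and A630 is read after 10 min. Mode of inhibition, Km, Vmax and Ki come from double-reciprocal plots and nonlinear regression (mean ± SEM, n = 3).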

inhibition at 250 µM (jack bean (JB) urease): 34.54 ± 0.26%
SMILES: CCN1CCN(C(=O)N[C@@H](C(=O)N[C@@H]2C(=O)N3C(C(=O)O)=C(CSc4nnnn4C)CS[C@H]23)c2ccc(O)cc2)C(=O)C1=O [cefoperazone]

IC50 (jack bean (JB) urease): 21.4 ± 0.64 µM
inhibition at 250 µM (jack bean (JB) urease): 91.27 ± 0.85%
SMILES: CC1=C(C(=O)O)N2C(=O)[C@@H](NC(=O)[C@H](N)c3ccc(O)cc3)[C@H]2SC1 [cefadroxil]

IC50 (jack bean (JB) urease): 241.5 ± 0.87 µM
inhibition at 250 µM (jack bean (JB) urease): 51.7 ± 1.56%
SMILES: CO/N=C(\C(=O)N[C@@H]1C(=O)N2C(C(=O)O)=C(COC(N)=O)CS[C@H]12)c1ccco1 [cefuroxime]

IC50 (jack bean (JB) urease): 157.4 ± 0.42 µM
urease inhibitory profile (in words) (jack bean (JB) urease): poor inhibitory potential
inhibition at 250 µM (jack bean (JB) urease): 72.6 ± 0.98%
SMILES: CO/N=C(\C(=O)N[C@@H]1C(=O)N2C(C(=O)O)=C(CSc3nc(=O)c(=O)[nH]n3C)CS[C@H]12)c1csc(N)n1 [ceftriaxone]

IC50 (jack bean (JB) urease): 27.4 ± 0.74 µM
inhibition at 250 µM (jack bean (JB) urease): 81.9 ± 1.46%
SMILES: CO/N=C(\C(=O)N[C@@H]1C(=O)N2C(C(=O)O)=C(COC(C)=O)CS[C@H]12)c1csc(N)n1 [cefotaxime]

inhibition (%) at 0.25 mM (jack bean (JB) urease): 42.76 ± 0.27%
SMILES: CC=CC1=C(C(=O)O)N2C(=O)[C@@H](NC(=O)[C@H](N)c3ccc(O)cc3)[C@H]2SC1 [cefprozil]

IC50 (jack bean (JB) urease): 145.8 ± 0.37 µM
urease inhibitory profile (in words) (jack bean (JB) urease): poor inhibitory potential
inhibition at 250 µM (jack bean (JB) urease): 72.5 ± 0.94%
SMILES: CC1=C(C(=O)O)N2C(=O)[C@@H](NC(=O)[C@H](N)c3ccccc3)[C@H]2SC1 [cefalexin]

IC50 (jack bean (JB) urease): 23.7 ± 0.82 µM
inhibition at 250 µM (jack bean (JB) urease): 91.3 ± 1.86%
SMILES: COCC1=C(C(=O)O)N2C(=O)[C@@H](NC(=O)/C(=N\OC)c3csc(N)n3)[C@H]2SC1 [cefpodoxime]

Further lines, the molecule ahead of its results:

SMILES: CO/N=C(\C(=O)N[C@@H]1C(=O)N2C(C(=O)[O-])=C(C[N+]3(C)CCCC3)CS[C@H]12)c1csc(N)n1 [cefepime]
IC50 (jack bean (JB) urease): 78.65 ± 0.45 µM
inhibition at 250 µM (jack bean (JB) urease): 73.3 ± 1.35%

SMILES: COc1c(N2C[C@@H]3CCCN[C@@H]3C2)c(F)cc2c(=O)c(C(=O)O)cn(C3CC3)c12 [moxifloxacin]
IC50 (jack bean (JB) urease): 135.3 ± 0.39 µM
urease inhibitory profile (in words) (jack bean (JB) urease): weak urease inhibitions; also recorded: weak enzyme inhibitors
inhibition at 250 µM (jack bean (JB) urease): 75.27 ± 0.74%

SMILES: CO/N=C(\C(=O)N[C@@H]1C(=O)N2C(C(=O)O)=CCS[C@H]12)c1csc(N)n1 [ceftizoxime]
inhibition at 250 µM (jack bean (JB) urease): 32.41 ± 0.24%

SMILES: CC1COc2c(N3CCN(C)CC3)c(F)cc3c(=O)c(C(=O)O)cn1c23 (stereo not shown) [ofloxacin]
IC50 (jack bean (JB) urease): 13.2 ± 0.32 µM
inhibition at 250 µM (jack bean (JB) urease): 83.67 ± 0.67%
Ki (JB urease enzyme): 5.43 µM
type of inhibition (JB urease enzyme; JB urease): competitive inhibition; also recorded: competitive inhibitors
Vmax (JB urease enzyme; JB urease): 86.62 µM/min

SMILES: N[C@@H](C(=O)N[C@@H]1C(=O)N2C(C(=O)O)=C(Cl)CS[C@H]12)c1ccccc1 [cefaclor]
IC50 (jack bean (JB) urease): 62.9 ± 0.78 µM
inhibition at 250 µM (jack bean (JB) urease): 92.4 ± 1.53%

SMILES: CC1=C(C(=O)O)N2C(=O)[C@@H](NC(=O)[C@H](N)C3=CCC=CC3)[C@H]2SC1 [cefradine]
IC50 (jack bean (JB) urease): 226.8 ± 0.95 µM
inhibition at 250 µM (jack bean (JB) urease): 54.9 ± 1.54%

SMILES: C[C@@H]1CN(c2c(F)c(N)c3c(=O)c(C(=O)O)cn(C4CC4)c3c2F)C[C@H](C)N1 [sparfloxacin]
IC50 (jack bean (JB) urease): 213.9 ± 0.32 µM
inhibition at 250 µM (jack bean (JB) urease): 57.6 ± 0.62%

SMILES: CC(C)(O/N=C(\C(=O)N[C@@H]1C(=O)N2C(C(=O)[O-])=C(C[n+]3ccccc3)CS[C@H]12)c1csc(N)n1)C(=O)O [ceftazidime]
IC50 (jack bean (JB) urease): 123.6 ± 0.19 µM
inhibition (%) at 0.25 mM (jack bean (JB) urease): 76.94 ± 1.57% and 49.52 ± 1.78%

SMILES: O=C(O)c1cn(C2CC2)c2cc(N3CCNCC3)c(F)cc2c1=O [ciprofloxacin]
IC50 (jack bean (JB) urease): 134.5 ± 0.52 µM
urease inhibitory profile (in words) (jack bean (JB) urease): weak enzyme inhibitors
urease inhibitory profile (in words) (jack bean (JB) urease; listed as Ciprofloxacin): weak urease inhibitions
inhibition at 250 µM (jack bean (JB) urease): 78.3 ± 0.85%

SMILES: CO/N=C1\CN(c2nc3c(cc2F)c(=O)c(C(=O)O)cn3C2CC2)CC1CN (stereo not shown) [gemifloxacin]
IC50 (jack bean (JB) urease): 16.5 ± 0.85 µM
inhibition at 250 µM (jack bean (JB) urease): 92.5 ± 1.35%

SMILES: C=CC1=C(C(=O)O)N2C(=O)[C@@H](NC(=O)/C(=N\OCC(=O)O)c3csc(N)n3)[C@H]2SC1 [cefixime]
IC50 (jack bean (JB) urease): 215.5 ± 0.76 µM
urease inhibitory profile (in words) (jack bean (JB) urease): poor inhibitory potential
inhibition at 250 µM (jack bean (JB) urease): 68.5 ± 1.85%

SMILES: C[C@H]1COc2c(N3CCN(C)CC3)c(F)cc3c(=O)c(C(=O)O)cn1c23 [levofloxacin]
IC50 (jack bean (JB) urease): 7.24 ± 0.29 µM
inhibition at 250 µM (jack bean (JB) urease): 81.92 ± 0.62%
Ki (JB urease enzyme): 4.91 µM
maximum velocity (JB urease enzyme; JB urease): 84.51 μm/min
type of inhibition (JB urease enzyme; JB urease): competitive inhibitors
Vmax (JB urease enzyme; JB urease): 84.51 µM/min
type of inhibition (JB urease enzyme; JB urease, listed as Levofloxacin): competitive inhibition

SMILES: NC(N)=S [thiourea]
inhibition (%) at 0.25 mM (jack bean (JB) urease): 98.21 ± 0.18%
type of inhibition (JB urease enzyme; JB urease): competitive
Vmax (JB urease enzyme; JB urease): 110.1 µM/min
Ki (JB urease enzyme; JB urease, inhibitory constant): 19.7 µM
